Activity calls are given as the source filed them. The calls are words filed in the database; no cut-off is given here.
Tests used:
[1] = molecular target: Histone deacetylase (Homo sapiens) (UniProt Q13547+O15379+Q9UBN7+Q92769+Q9UQL6+Q8WUI4+Q9BY41+Q96DB2+P56524+Q9UKV0+Q969S8); experiment: Inhibition of HDAC in human MM1.S cells assessed as increase in H3K9Ac at > 1 uM after 48 hrs by Western blot analysis; format: cell-based; conditions: dose microM >1, time 48.0 hrs
In short: (§1)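 MM1.S cells exposed 48 h across a concentration range. Global H3K9Ac and H3K9me2 read by Western blot; run in duplicate.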

[2] = molecular target: T1, Histone-lysine N-methyltransferase EHMT2 (Homo sapiens) (UniProt Q96KQ7); experiment: Inhibition of G9A in human MM1.S cells assessed as decrease in H3K9Me2 levels > 1 uM after 48 hrs by Western blot analysis; format: cell-based; conditions: dose microM >1, time 48.0 hrs; in short: as §1
T1 sequence (whole entry): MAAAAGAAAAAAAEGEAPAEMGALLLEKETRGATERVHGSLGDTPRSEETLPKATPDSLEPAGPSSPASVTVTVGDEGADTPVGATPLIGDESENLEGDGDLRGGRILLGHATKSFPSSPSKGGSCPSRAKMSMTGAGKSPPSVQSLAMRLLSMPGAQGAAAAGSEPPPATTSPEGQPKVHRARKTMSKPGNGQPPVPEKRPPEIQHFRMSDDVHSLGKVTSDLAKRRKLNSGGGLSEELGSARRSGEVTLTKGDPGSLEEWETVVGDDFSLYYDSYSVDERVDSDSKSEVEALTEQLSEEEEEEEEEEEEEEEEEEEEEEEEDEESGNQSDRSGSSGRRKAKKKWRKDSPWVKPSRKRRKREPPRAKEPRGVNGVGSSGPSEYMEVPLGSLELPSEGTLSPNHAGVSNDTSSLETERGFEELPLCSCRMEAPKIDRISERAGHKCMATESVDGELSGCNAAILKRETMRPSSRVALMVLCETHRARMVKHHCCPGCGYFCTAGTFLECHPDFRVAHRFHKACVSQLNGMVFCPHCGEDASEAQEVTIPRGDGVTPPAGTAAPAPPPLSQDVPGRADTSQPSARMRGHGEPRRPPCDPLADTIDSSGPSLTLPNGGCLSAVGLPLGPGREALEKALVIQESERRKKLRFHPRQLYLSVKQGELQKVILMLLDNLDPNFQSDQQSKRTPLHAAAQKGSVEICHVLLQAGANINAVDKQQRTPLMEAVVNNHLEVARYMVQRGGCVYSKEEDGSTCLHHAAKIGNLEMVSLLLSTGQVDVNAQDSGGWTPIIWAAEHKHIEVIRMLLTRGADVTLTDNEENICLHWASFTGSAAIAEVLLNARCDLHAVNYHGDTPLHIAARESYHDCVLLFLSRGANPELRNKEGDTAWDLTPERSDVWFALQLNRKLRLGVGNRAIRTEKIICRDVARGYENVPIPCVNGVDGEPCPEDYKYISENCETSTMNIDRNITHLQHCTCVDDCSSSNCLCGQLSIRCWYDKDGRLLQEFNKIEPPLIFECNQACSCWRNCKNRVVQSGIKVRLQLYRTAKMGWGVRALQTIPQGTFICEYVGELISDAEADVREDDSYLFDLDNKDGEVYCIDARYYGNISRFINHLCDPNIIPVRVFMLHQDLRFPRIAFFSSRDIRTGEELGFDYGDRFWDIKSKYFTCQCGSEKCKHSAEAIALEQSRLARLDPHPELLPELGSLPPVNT

[3] = Toxicity in mouse assessed as mouse death at 5 mg/kg, ip after 15 mins; format: organism-based; conditions: in vivo, 0.25 h
In short: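 Observation made during a preliminary pharmacokinetic study with i.p. dosing, n = 5 mice per dose level, with blood extraction after administration.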

[4] = Apparent oral clearance in BALB/c RAG2-/- gammaC-/- mouse at 10 mg/kg, ip measured up to 24 hrs by UPLC-triple quadrupole MS analysis; format: ADME, organism-based; conditions: in vivo

SMILES	inhibition [1]	inhibition [2]	Activity [3]	CL/F [4]
COc1cc2c(NCC3CCN(c4ncc(C(=O)NO)cn4)CC3)cc(-c3ccc(C)o3)nc2cc1OCCCN1CCCC1	Active	Active	Toxic	–
COc1cc2nc(-c3ccc(C)o3)cc(NCC3CCN(c4ncc(C(=O)NO)cn4)CC3)c2cc1OC	–	–	–	13.3 mL/min

— ChEMBL document CHEMBL4834403, “Design and Synthesis of Novel Epigenetic Inhibitors Targeting Histone Deacetylases, DNA Methyltransferase 1, and Lysine Methyltransferase G9a with In Vivo Efficacy in Multiple Myeloma” (J Med Chem, 2021)
